Calls of active or inactive are those of the source.
Tests used:
NCI-H146 [1] = assay: Induction of apoptosis in human NCI-H146 cells assessed as cell viability at 10 nM after 24 hrs by trypan blue exclusion assay; format: functional; conditions: NCI-H146, 24 h, read-out: Activity
In short: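 H146 small-cell lung cancer cells exposed to serial compound concentrations for 24 hr, then collected and stained with trypan blue. Blue-stained or morphologically unhealthy cells were scored as dead, with at least 100 cells counted per sample.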

[2] = Inhibition of c-terminally truncated N-terminal 8xHis-tagged human Bcl-xL deletion mutant expressed in Escherichia coli BL21 (DE3) after 2 hrs by fluorescence polarization assay
NCI-H146 [3] = assay: Induction of apoptosis in human NCI-H146 cells assessed as cell viability after 24 hrs by trypan blue exclusion assay; format: functional, cell-based
In short: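 H146 cells exposed to a range of compound concentrations for 24 hr, then harvested and stained with trypan blue. Cells staining blue or looking morphologically unhealthy were scored as dead. At least 100 cells counted per sample.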

Mus musculus [4] = assay: Toxicity in SCID mouse assessed as body weight loss at 10 mg/kg, iv administered 5 days per week for 2 weeks relative to vehicle-treated control; format: organism-based; parameters: dose 10 mg/kg, route intravenous; conditions: in vivo
In short: (§1)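 Tolerability tested in SCID mice given daily i.v. doses, 5 days a week for 2 weeks. Body weight loss tracked against a 10% threshold.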

[5] = molecular target: T1, Apoptosis regulator Bcl-2 (Homo sapiens, UniProt P10415)
Mus musculus [6] = assay: Toxicity in SCID mouse assessed as body weight loss at 25 mg/kg, iv administered 5 days per week for 2 weeks relative to vehicle-treated control; format: organism-based; parameters: dose 25 mg/kg, route intravenous; conditions: in vivo; in short: as §1
[7] = molecular target: T1, Apoptosis regulator Bcl-2; assay: Inhibition of N-terminal 6xHis-tagged human Bcl-2 expressed in Escherichia coli BL21 (DE3) after 2 hrs by fluorescence polarization assay
[8] = Toxicity in iv dosed SCID mouse administered 5 days per week for 2 weeks; format: organism-based; conditions: in vivo
[9] = Cytotoxicity against human NCI-H146 cells assessed as growth inhibition after 4 days by WST-8 assay; format: functional, cell-based; conditions: NCI-H146, 96 h
NCI-H1417 = assay: Cytotoxicity against human H1417 cells assessed as growth inhibition after 4 days by WST-8 assay; format: functional, cell-based; conditions: NCI-H1417, 96 h
NCI-H146 [10] = assay: Induction of apoptosis in human NCI-H146 cells assessed as PARP cleavage at 100 nM after 24 hrs by Western blot analysis; format: functional, cell-based
In short: (§2)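 H146 cells treated for 24 hr, then lysed on ice for 20 min in RIPA buffer with PMSF and protease inhibitors. Cleared lysates normalized by protein assay and run on 4–20% SDS-PAGE, then blotted to PVDF. Probed with rabbit antibodies to PARP and caspase-3 (cleaved forms detected), GAPDH as loading control, with HRP chemiluminescence detection.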

Mus musculus [11] = assay: Toxicity in SCID mouse assessed as body weight loss at 50 mg/kg, iv administered 5 days per week for 2 weeks relative to vehicle-treated control; format: organism-based; parameters: dose 50 mg/kg, route intravenous; conditions: in vivo; in short: as §1
NCI-H146 [12] = assay: Antitumor activity against human NCI-H146 cells xenografted in SCID mouse assessed as tumor regression at 50 mg/kg, iv administered 5 days per week for 2 weeks; format: functional, organism-based; parameters: dose 50 mg/kg
In short: (§3)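 SCID mice bearing H146 xenografts randomized at 40–110 mm3 tumor volume (mean 70 mm3), 8 per group. Dosed intravenously, daily, 5 days a week for 2 weeks, with a vehicle control group. Tumor size and body weight measured 3 times weekly during dosing and twice weekly afterwards. Tumor volumes reported as mean ± SEM.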

Mus musculus [13] = assay: Toxicity in SCID mouse assessed as body weight loss at 75 mg/kg, iv administered 5 days per week for 2 weeks relative to vehicle-treated control; format: organism-based; parameters: dose 75 mg/kg, route intravenous; conditions: in vivo; in short: as §1
NCI-H146 [14] = assay: Antitumor activity against human NCI-H146 cells xenografted in SCID mouse assessed as tumor growth inhibition at 50 mg/kg, iv administered 5 days per week for 2 weeks; format: functional, organism-based; parameters: dose 50 mg/kg; in short: as §3
NCI-H146 [15] = assay: Induction of apoptosis in human NCI-H146 cells assessed as caspase 3 activation at 100 nM after 24 hrs by Western blot analysis; format: functional, cell-based; in short: as §2
NCI-H146 [16] = assay: Induction of apoptosis in human NCI-H146 cells xenografted in SCID mouse assessed as PARP cleavage at 50 mg/kg, iv after 3 to 6 hrs by Western blot analysis; format: functional, organism-based; parameters: dose 50 mg/kg
In short: (§4)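 SCID mice bearing H146 xenografts (100–200 mm3) received one i.v. dose, with a vehicle control group. Tumors harvested at 3, 6 and 24 h. PARP cleavage and caspase-3 cleavage assessed by Western blot.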

NCI-H146 [17] = assay: Induction of apoptosis in human NCI-H146 cells xenografted in SCID mouse assessed as caspase 3 cleavage at 50 mg/kg, iv after 3 to 24 hrs by Western blot analysis; format: functional, organism-based; parameters: dose 50 mg/kg; in short: as §4

T1 sequence (P10415 whole entry): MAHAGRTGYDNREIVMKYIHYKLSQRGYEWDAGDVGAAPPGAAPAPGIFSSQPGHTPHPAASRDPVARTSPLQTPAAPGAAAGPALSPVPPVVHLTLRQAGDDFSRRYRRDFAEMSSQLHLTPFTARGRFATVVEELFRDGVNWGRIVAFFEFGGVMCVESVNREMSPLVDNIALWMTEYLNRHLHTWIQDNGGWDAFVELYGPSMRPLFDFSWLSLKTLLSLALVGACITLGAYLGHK

Cc1c(C(=O)O)c(-c2cccc(N3CCN(c4ccc(NS(=O)(=O)c5ccc(N[C@H](CCN6CCC(O)CC6)CSc6ccccc6)c(S(=O)(=O)C(F)(F)F)c5)cc4)CC3)c2)c(-c2ccc(Cl)cc2)n1C(C)C
viability at 0.01 µM (NCI-H146 [1]): > 50% | IC50 [2]: 3.9 nM | Activity (NCI-H146 [3]): Dose-dependent effect | Activity (Mus musculus [4]): < 10% | Ki [5]: 0.8 nM | Activity (Mus musculus [6]): > 10% | IC50 [7]: 4 nM | MTD at 2 weeks [8]: 10 mg/kg | IC50 [9]: 13 nM | IC50 (NCI-H1417): 9 nM

Cc1c(C(=O)O)c(-c2cccc(N3CCN(c4ccc(NS(=O)(=O)c5ccc(N[C@H](CCN6CCC(O)CC6)CSc6ccccc6)c(S(=O)(=O)C(F)(F)F)c5)cc4)CC3)c2)c(-c2ccc(Cl)cc2)n1C
Activity (NCI-H146 [10]): Active | IC50 [2]: 7 nM | Activity (Mus musculus [11]): < 10% | Activity (NCI-H146 [3]): Dose-dependent effect | Ki [5]: 2.4 nM | Activity (NCI-H146 [12]): inactive | Activity (Mus musculus [13]): > 10% | TGI (NCI-H146 [14]): Active | IC50 [7]: 10.2 nM | Activity (NCI-H146 [15]): Active | Activity (NCI-H146 [16]): Active | Activity (NCI-H146 [17]): Active | MTD at 2 weeks [8]: 50 mg/kg | IC50 [9]: 108 nM | IC50 (NCI-H1417): 125 nM
